In ChEMBL document CHEMBL4359886, “Imidazo[2,1-a]isoindole scaffold as an uncharted structure active on Leishmania donovani” (Eur J Med Chem, 2019):
Active and inactive are the calls of the source. The calls are words filed in the database; no cut-off is given here.

How the values were obtained:
Leishmania donovani [1] = assay: Antileishmanial activity against Leishmania donovani promastigotes incubated for 72 hrs by MTT assay; type: functional, organism-based
How it was run: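 Promastigote proliferation was followed for 72 h in the presence of compound, then read by MTT reduction. EC50 is the concentration giving 50% inhibition of proliferation, from three independent experiments.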

[2] = Cytotoxicity against macrophage-differentiated human THP1 cells assessed as reduction in cell viability incubated for 72 hrs by MTT assay; type: cell-based; settings: macrophage-differentiated THP-1 cells
How it was run: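 THP-1 cells (3×10^4 per well) were differentiated with PMA (20 ng/mL, 48 h), then kept 24 h in fresh RPMI-1640 with 10% hiFBS. They were exposed to increasing compound concentrations for 72 h at 37 °C, then read by MTT reduction. CC50 is the 50% reduction versus untreated controls. Three independent experiments in triplicate.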

[3] = Cytotoxicity against human MRC5 cells assessed as reduction in cell viability incubated for 72 hrs by MTT assay; type: cell-based
How it was run: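 MRC5-SV2 (SV40-transformed human lung fibroblasts) were grown in DMEM with 10% hiFBS at 37 °C, 5% CO₂. Cells were exposed to increasing compound concentrations for 72 h at 37 °C, followed by MTT reduction. CC50 is the concentration reducing proliferation by 50% versus untreated cells. Three independent experiments in triplicate.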

[4] = Selectivity index, ratio of CC50 for macrophage-differentiated human THP1 cells to EC50 for Leishmania donovani MHOM/ET/67/HU3 amastigotes harboring luciferase reporter gene infected in macrophage-differentiated human THP1 cells; type: toxicity; settings: macrophage-differentiated THP-1 cells, read-out: Ratio CC50/EC50
How it was run: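 CC50 came from PMA-differentiated THP-1 cells exposed to compound for 72 h at 37 °C and read by MTT reduction (three independent experiments, triplicate). This was divided by the EC50 against intracellular amastigotes, measured by luciferase luminescence after 72 h of treatment.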

Leishmania donovani [5] = assay: Antileishmanial activity against Leishmania donovani MHOM/ET/67/HU3 amastigotes harboring luciferase reporter gene infected in macrophage-differentiated human THP1 cells incubated for 72 hrs by luminescence based assay; type: functional, organism-based; settings: MHOM/ET/67/HU3, THP-1, 72 h
How it was run: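 THP-1 cells were differentiated with PMA (20 ng/mL, 48 h), then kept 24 h in fresh medium. They were infected 24 h at 35 °C with stationary luciferase-expressing promastigotes at a macrophage:parasite ratio of 1:10, and free parasites were washed off. Compounds were added at 0.62–40 μM for 72 h at 37 °C. Cells were lysed with 0.1% Triton X-100 and luminescence read. EC50 from three independent experiments in triplicate.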

Leishmania donovani [6] = assay: Induction of plasma membrane permeabilization in Leishmania donovani promastigotes assessed as formation of blebbings in plasma membrane at EC70 incubated for 12 hrs by transmission electron microscopic method; type: functional, organism-based
Leishmania donovani [7] = assay: Induction of mitochondrial membrane depolarization in Leishmania donovani promastigotes assessed as swelling of mitochondrial cristae at EC70 incubated for 12 hrs by transmission electron microscopic method; type: functional, organism-based
Leishmania donovani [8] = assay: Induction of plasma membrane permeabilization in Leishmania donovani promastigotes by sytox green-based fluorescence assay; type: functional, organism-based
How it was run: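 Promastigotes at 20×10^6/mL in serum-free, phenol-red-free RPMI 1640 containing 1 µM SYTOX green received compound (10–50 µM tested). Fluorescence increase (ex 485/em 520 nm) was followed in real time. Triton X-100 (0.1% final) was then added to give full permeabilization, taken as 100%.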

Leishmania donovani [9] = assay: Antileishmanial activity against Leishmania donovani promastigotes harboring 3-Luc gene assessed as decrease in intracellular ATP level at 5 to 50 uM using DMNEP-D-luciferin as substrate pretreated for 4 hrs followed by substrate addition measured for 10 mins by luminescence based assay; type: functional, organism-based
How it was run: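 3-Luc promastigotes, which express cytoplasmic luciferase, at 20×10^6 cells/mL in serum-free, phenol-red-free RPMI 1640, incubated with 5, 10, 20, 30, 40 or 50 µM compound for 4 h at 26 °C. DMNPE-D-luciferin then added to 50 µM final, and luminescence recorded for 10 min. Values given as percent of untreated parasites. 1.5 µM 1,4-naphthoquinone used as respiratory-chain-inhibited control.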

Leishmania donovani [10] = assay: Antileishmanial activity against Leishmania donovani promastigotes harboring 3-Luc gene assessed as decrease in intracellular ATP level using DMNEP-D-luciferin as substrate at 5 to 50 uM measured for 10 mins by luminescence based assay; type: functional, organism-based
How it was run: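 3-Luc promastigotes at 20×10^6 cells/mL in serum-free, phenol-red-free RPMI 1640 containing 50 µM DMNPE-D-luciferin. Once luminescence was stable, compound (5–50 µM) was added and luminescence of the live parasites followed in real time. Expressed as percent of untreated parasites. Parasites given 1.5 µM 1,4-naphthoquinone served as control.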

Leishmania donovani [11] = assay: Induction of mitochondrial membrane depolarization in Leishmania donovani promastigotes at 30 uM incubated for 4 hrs by Rhodamine 123 dye-based flow cytometric assay; type: functional, organism-based
How it was run: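 Promastigotes at 20×10^6 cells/mL in serum-free, phenol-red-free RPMI 1640 were incubated with compound for 4 h. Rh123 (0.5 µg/mL) was added for 10 min, unbound probe was washed off, and intracellular accumulation was read by flow cytometry (ex 488/em 520 nm). Parasites given 10 mM KCN served as the dysfunctional-mitochondrion control.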

Leishmania donovani [12] = assay: Antileishmanial activity against Leishmania donovani promastigotes incubated for 4 hrs by MTT assay; type: functional, organism-based
How it was run: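 L. donovani promastigotes at 20×10^6 cells/mL in RPMI 1640 without serum or phenol red were exposed to compound for 4 h at 26 °C. MTT was then added (0.5 mg/mL final) for 2 h, and formazan was solubilized with 0.5% SDS final. A595 was read. IC50 is the concentration inhibiting MTT reduction by 50%. Run in triplicate, repeated at least twice.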

Row | SMILES | EC50 (Leishmania donovani [1]) | CC50 at 72 h [2] | CC50 at 72 h [3] | selectivity ratio [4] | EC50 (Leishmania donovani [5]) | Activity (Leishmania donovani [6]) | Activity (Leishmania donovani [7]) | Activity (Leishmania donovani [8]) | Activity (Leishmania donovani [9]) | Activity (Leishmania donovani [10]) | Activity (Leishmania donovani [11]) | IC50 (Leishmania donovani [12])
1 | OC1(Cc2ccc(Cl)cc2)c2cc(Cl)c(Cl)cc2C2=NCCN21 (stereo not given) | 6.9 µM | 31.9 µM | 8.91 µM | 10.8 | 2.95 µM |  |  |  |  |  |  | 
2 | OC1(Cc2ccc(Cl)cc2)c2ccccc2C2=NCCN21 (stereo not given) | 11.8 µM | 145 µM | 80 µM | 69.1 | 2.1 µM |  |  |  |  |  |  | 
3 | CSc1ccc(CC2(O)c3cc(Cl)c(Cl)cc3C3=NCCN32)cc1 (stereo not given) | 2.1 µM | 31.1 µM | 8.48 µM | 31.1 | 1 µM | Active | Active | Dose-dependent effect | Active | Active | Active | 7.3 µM
4 | OC1(Cc2ccccc2)c2ccccc2C2=NCCN21 (stereo not given) |  | > 200 µM | 182 µM |  | 27.8 µM |  |  |  |  |  |  | 
5 | OC1(Cc2ccccc2Cl)c2c(Cl)ccc(Cl)c2C2=NCCN21 (stereo not given) |  | 82 µM | 41 µM | 19.7 | 4.16 µM |  |  |  |  |  |  | 
6 | OC1(Cc2ccc(Cl)cc2)c2c(Cl)ccc(Cl)c2C2=NCCN21 (stereo not given) | 13.3 µM | 68.7 µM | 33.8 µM | 26.2 | 2.62 µM |  |  | Dose-dependent effect | Active | Active | Active | 14.4 µM
7 | C[C@@H]1[C@H](O)[C@@H](C)/C=C/C=C/C=C/C=C/C=C/C=C/C=C/[C@H](O[C@@H]2O[C@H](C)[C@@H](O)[C@H](N)[C@@H]2O)C[C@@H]2O[C@](O)(C[C@@H](O)C[C@@H](O)[C@H](O)CC[C@@H](O)C[C@@H](O)CC(=O)O[C@H]1C)C[C@H](O)[C@H]2C(=O)O [AMPHOTERICIN B] |  | 16 µM | 12 µM |  |  |  |  |  |  |  |  | 
8 | CSc1ccc(CC2(O)c3c(Cl)ccc(Cl)c3C3=NCCN32)cc1 (stereo not given) |  | 84.4 µM | 77.4 µM | 12.7 | 6.65 µM |  |  |  |  |  |  | 
